High-throughput results (PubChem)
In the library only some 1.5% were active in any assay of this set; here they are far more common.
Hck Nef HTS: human Hck-Nef kinase inhibition. P08631. Recombinant Hck-YEEI plus Nef, Z-Lyte FRET kinase assay. inhibition, % at 20 µM. 220,000 tested, 0.68% active;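 active = Hck-Nef kinase inhibition above about 50%, limit read from the data; inactive = inhibition below that limit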;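 also: 0% = DMSO with Hck plus Nef and 100% = Hck alone without Nef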
Runt-SMMHC FRET: blocks binding of human RUNX1 Runt domain to CBFb-SMMHC | 220,000 tested, 0.74% active | Cerulean-Runt/Venus-CBFb-SMMHC FRET ratio 530/480, 1 h | Q01196+Q13951 | inhibition, % at 20 µM;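 active = mean inhibition across duplicate retests at 20 µM reaching about 50%, limit read from the data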;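 also: 0% = DMSO wells and 100% = wells with excess untagged CBFb-SMMHC; inhibitors lower the FRET ratio by blocking Runt binding to CBFb-SMMHC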
Target sequence (Q01196 whole entry, looked up, the tested form may be a part): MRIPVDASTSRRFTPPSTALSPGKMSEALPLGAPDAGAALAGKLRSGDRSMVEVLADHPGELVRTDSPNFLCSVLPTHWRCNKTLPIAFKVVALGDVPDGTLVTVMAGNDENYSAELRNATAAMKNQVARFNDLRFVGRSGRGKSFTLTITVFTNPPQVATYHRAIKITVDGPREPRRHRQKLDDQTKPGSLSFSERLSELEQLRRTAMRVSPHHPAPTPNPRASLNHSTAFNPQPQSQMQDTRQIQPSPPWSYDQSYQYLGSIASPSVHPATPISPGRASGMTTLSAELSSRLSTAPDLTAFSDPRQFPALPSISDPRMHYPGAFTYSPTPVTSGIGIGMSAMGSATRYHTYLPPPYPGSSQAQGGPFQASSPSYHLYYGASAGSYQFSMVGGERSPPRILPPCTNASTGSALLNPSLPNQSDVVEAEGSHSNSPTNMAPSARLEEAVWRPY
Target sequence (Q13951 whole entry, looked up, the tested form may be a part): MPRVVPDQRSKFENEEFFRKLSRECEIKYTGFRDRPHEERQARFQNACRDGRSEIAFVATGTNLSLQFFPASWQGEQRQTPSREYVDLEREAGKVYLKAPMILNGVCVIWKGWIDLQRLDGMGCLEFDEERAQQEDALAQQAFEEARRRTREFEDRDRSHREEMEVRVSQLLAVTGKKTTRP
CaV13 ICDI inh: Disruptors of the CACNA1D IQ motif to Ca2+-dependent inactivation inhibitor domain association, primary screening, Förster resonance energy transfer in intact living …; inhibition, % at 12.3 µM; 340,000 tested, 0.098% active; HEK cells, CFP/YFP FRET ICDI-IQ, plate reader, 10 min; percent FRET-ratio fall versus neutral wells;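 active = mean replicate inhibition of at least 30% and at least 1% of replicates passing that level; inconclusive = only one of the two criteria is met; inactive = neither criterion is met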;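 also: 0% = median of the neutral control wells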
Runt-CBFb FRET: blocks binding of human RUNX1 Runt domain to CBFb; Q01196+Q13951; Cerulean-Runt/Venus-CBFb FRET ratio 530/480, 1 h; inhibition, % at 20 µM; 220,000 tested, 0.46% active; AID 1496;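 active = inhibition over about 50% at 20 µM in the single-dose screen, limit read from the data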;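 also: 0% = DMSO wells and 100% = excess unlabeled CBFb competitor control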
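Reagent – Venus-CBFb binding partner, 100 nM · Assay system – Cerulean-tagged RUNX1 Runt domain (FRET donor) fusion protein · Input – 100 nM per protein · Incubation – two 1 h room-temperature incubations shielded from light · Measured by – FRET fluorescence · Medium – Tris buffer pH 7.5 with salts and BSA · Benchmarks – unlabeled CBFb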
RanGTP-Impb inh: inhibitors of RanGTP-importin-beta interaction, primary screen, biochemical, FRET, CFP-Ran, YFP-importin-beta, homogeneous; cell-free CFP-Ran/YFP-importin-beta FRET ratio; inhibition, % (concentration not given with the values); 300,000 tested, 1.1% active; AID 2216;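 active = more than half of the replicate wells show a fall in the fluorescence ratio signal beyond about 16%, limit read from the data, passing the limit was not always enough; inconclusive = exactly half of the replicate wells pass the set limit; inactive = fewer than half of replicates pass the limit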;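 also: 0% = DMSO wells and 100% = Ran loaded with GDP instead of GTP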
Starred values were filed as active, the others as inactive; ? = inconclusive; nt = no result shown.

SMILES | Hck Nef HTS | Runt-SMMHC FRET | CaV13 ICDI inh | Runt-CBFb FRET | RanGTP-Impb inh
c1ccc(-c2ccc(-c3nccc4ccccc34)[nH]2)cc1 | 57* | 61* | nt | 30 | nt
CC(C)Sc1nc(N)c2c3c(sc2n1)CN(C)CC3 | -1 | 29 | nt | 13 | 21*
CCC(=O)N1CCCC(C(=O)NCc2ccc(C(C)C)cc2)CC1 (centres undefined) | nt | nt | -6 | nt | nt
CC1CCc2[nH]c3ccc(C(=O)NCCCOC(C)C)cc3c2C1 (centres undefined) | -5 | 8 | -19 | 0 | 22*
CC(=O)c1cc2c(cc1N/C(=N/S(=O)(=O)c1ccc(C)cc1)c1ccccc1)OCO2 | -2 | -1 | -5 | 0 | 23*
COC(=O)[C@@H]1CCCN1C(=O)CCc1nnc(CCC2CCCCC2)o1 | 25 | -2 | -3 | -1 | -1
Cc1ccc(/C=C2/SC(=O)NC2=S)o1 | 40 | 59* | nt | 26 | nt
C=CCN1C(=S)CC(c2ccccc2)=Nc2ccccc21 | nt | nt | 63* | nt | 4
CC(=O)Oc1ccc(C(=O)Nc2cc(C)on2)cc1 | nt | nt | 56* | nt | -1
CC(=O)Nc1ccc(NC(=O)CC(NC(=O)c2ccccc2)c2ccccc2)cc1 (centres undefined) | nt | nt | -4 | nt | 6
COC(=O)C1=CNC=C(C(=O)OC)C1c1cccc(OC)c1 | 39 | 100* | nt | 42 | 6
O=C(/C=C/c1ccccc1)c1ccccn1 | 1 | 22 | -6 | 21 | 23*
NC(=O)C1CCCN(CC(=O)Nc2ccccc2C(=O)NC2CC2)C1 (centres undefined) | nt | nt | -2 | nt | nt
CCN1CCc2c(sc(NC(=S)NC(=O)c3ccc(Cl)cc3)c2C(N)=O)C1 | -22 | 60* | -1 | 119* | 81*
CCN1/C(=C2\OC(=S)N(C)C2=O)Sc2ccccc21 | 7 | 64* | 0 | 14 | -4
O=C(/C=C/c1ccc2c(c1)OCO2)c1ccccn1 | 12 | -6 | -22 | 34 | 41*
O=C(CSc1n[nH]c(-c2ccco2)n1)Nc1ccccc1 | nt | nt | -5 | nt | ?
CCOC(=O)c1ccccc1NC(=O)COC(=O)CCC(=O)c1ccc(C)cc1 | nt | nt | -13 | nt | 2
COc1ccc(CCNC2CC(C)N(C)CC2C)cc1OC (centres undefined) | -1 | 27 | -3 | 20 | 27*
Cc1cc(=O)oc(C)c1C(=O)Nc1ccc2ncccc2c1 | 1 | 59* | -8 | -22 | -1
N#C/C(=C\c1ccc(N2CCOCC2)o1)C(=O)NCC1CCCO1 (centres undefined) | -13 | 10 | -4 | 10 | 12
CCN1CCN(c2nc3ccccn3c(=O)c2C=O)CC1 | nt | nt | -3 | nt | 110*
CCOC(=O)C1=C(C)NC2=C(C(=O)CC(C)(C)C2)C1c1cccc(C)n1 (centres undefined) | 31 | 88* | -5 | 37 | ?
Nc1c(C(=O)NCc2ccc(F)cc2)c2nc3ccccc3nc2n1CCCN1CCOCC1 | 48 | 81* | -2 | 12 | 87*
O=C(c1nc2ccc(Cl)cn2c1CN1CCC[C@H]1CO)N1CCCCCCC1 | nt | nt | nt | nt | 22*
SMILES | Hck Nef HTS | Runt-SMMHC FRET | CaV13 ICDI inh | Runt-CBFb FRET | RanGTP-Impb inh
CSc1ccc(SC2CN(Cc3ccc(C)cc3)S(=O)(=O)C2)cc1 (centres undefined) | nt | nt | -5 | nt | nt
CCOc1ccc(CCNC(=O)COC(=O)c2cccnc2OCC)cc1OCC | 5 | 0 | -8 | 1 | 20*
COc1cccc(OCC(=O)NC2CCS(=O)(=O)C2)c1 (centres undefined) | nt | nt | -7 | nt | nt
COC(=O)C1=C(N)Oc2cc(C)n(Cc3ccncc3)c(=O)c2C1c1cccnc1 (centres undefined) | -1 | nt | -7 | nt | -3
COc1ccc(CCn2c(=N)c(S(=O)(=O)c3ccc(Cl)cc3)cc3c(=O)n4ccccc4nc32)cc1 | nt | nt | -3 | nt | 9
CN(CC(=O)Nc1ccc(F)cc1)C(=O)CSc1ncccn1 | nt | nt | -6 | nt | 2
O=C(C=Cc1ccc2c(c1)OCO2)c1ccccc1 | nt | nt | -6 | nt | nt
Cc1onc(-c2ccccc2)c1C(=O)Nc1sc2c(c1C#N)CCC2 | 18 | 7 | -4 | 9 | 46*
Cc1ccc(-c2nc3ccccc3s2)cc1NC(=S)NC(=O)c1ccccc1 | 38 | -1 | nt | 2 | 3
Cc1cc(N=Cc2c(O)n(-c3ccc(C)c(C)c3)c(=O)c3ccccc23)no1 | 6 | 17 | -17 | 8 | nt
O=C(O)C1=CC[C@@H](c2ccc(Cl)cc2)N(S(=O)(=O)c2ccc(Cl)cc2)[C@H]1c1ccc(F)cc1 | nt | nt | 39* | nt | nt
CC(C)N1CC=C2C(C#N)=C(N)C(C#N)(C#N)[C@H](c3ccoc3)[C@H]2C1 | 19 | 60* | nt | 49 | 55*
COc1ccc2c(c1)CCc1c(C(=O)Nc3ccn(Cc4ccc(C)cc4)n3)noc1-2 | 5 | -4 | -8 | -2 | -5
O=c1c2ccccc2[nH]c2ccc(F)cc12 | 71* | 87* | 9 | 3 | 116*
NC(=S)N/N=C/c1ccccc1OC(=O)c1cc2ccccc2oc1=O | nt | nt | -3 | nt | 6
CC(=O)c1cn(CC(=O)Nc2ccccc2Cl)c2ccccc12 | nt | nt | -3 | nt | 2
CC1(C(=O)O)Sc2[nH]c(=O)sc2C2c3ccccc3OC(=O)C21 (centres undefined) | -1 | 2 | -6 | 13 | 48*
COc1ccc(CNC(=O)c2c(N)n(CCCN3CCOCC3)c3nc4ccccc4nc23)cc1 | 42 | 81* | nt | 18 | 97*
CCOC(=O)CNC(=O)COc1coc(CN2CCN(Cc3ccccc3)CC2)cc1=O | nt | nt | -3 | nt | 4
O=C(O)c1cccc(S(=O)(=O)Nc2ccc3[nH]c(=O)[nH]c3c2)c1 | 28 | -16 | -6 | -2 | 16*
CCCOc1ccc2c(C)c(CC(=O)OC)c(=O)oc2c1 | 7 | 2 | -6 | -2 | -2
N=c1c(C(=O)NCCN2CCOCC2)cc2c(=O)n3ccccc3nc2n1CCc1ccccc1 | nt | nt | 21 | nt | 156*
COc1cc2ccccc2cc1C(=O)Nc1nnc(-c2ccncc2)o1 | nt | nt | -4 | nt | 3
O=C(OCC#CCSc1nnc(-c2cccc3ccccc23)o1)c1cccc2[nH]ccc12 | nt | nt | 15 | nt | nt
N#Cc1cc(Oc2cccc3cccnc23)c(-n2nnc3ccccc32)cc1C#N | 0 | -62 | -14 | -21 | 21*
CCOC(=O)NC(Nc1sc2c(c1C(=O)OC)CCN(C)C2)(C(F)(F)F)C(F)(F)F | 0 | 47 | nt | 38 | 57*
COc1cccc(CNC(=O)COc2ccc(C(=O)c3ccccc3)cc2)c1 | nt | nt | -4 | nt | 7
